The values that follow come from ChEMBL document CHEMBL2406980, “Non hemolytic short peptidomimetics as a new class of potent and broad-spectrum antimicrobial agents” (Bioorg Med Chem Lett, 2013).

Values after ≈ are worked out from the molar mass of the structure shown. Active and inactive are the calls of the source. The calls are words filed in the database; no cut-off is given here. Where a SMILES comes first, the peptide text is derived from it.

The test system of data set [1] is Pseudomonas aeruginosa. The experiment in a line: Antibacterial activity against Pseudomonas aeruginosa KCTC 1637 assessed as growth inhibition after 18 to 20 hrs by broth microdilution method. It is filed as functional. In short, it runs like this: (§1)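 MIC by broth microdilution against a four-strain panel: E. coli and P. aeruginosa (Gram-negative), S. epidermidis and S. aureus (Gram-positive). Values are given in mass and molar units. Where no activity occurs at the top concentration, twice that maximum is used in the geometric-mean MIC calculation.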

The test system of data set [2] is Escherichia coli. The data set is described as follows: Antibacterial activity against Escherichia coli KCTC 1682 assessed as growth inhibition after 18 to 20 hrs by broth microdilution method. It counts as functional. In short, it runs like this: as §1
(Broth dilution looks for growth in wells or tubes with falling amounts of substance.)

Data set [3] concerns Staphylococcus epidermidis. The data set is described as follows: Antibacterial activity against Staphylococcus epidermidis KCTC 1917 assessed as growth inhibition after 18 to 20 hrs by broth microdilution method. It counts as functional. In short, it runs like this:
as §1

Data set [4] relates to Staphylococcus aureus. The experiment in a line: Antibacterial activity against Staphylococcus aureus KCTC 1621 assessed as growth inhibition after 18 to 20 hrs by broth microdilution method. It counts as functional. In short, it runs like this: as §1
Data set [5] can be described thus: Hemolytic activity in human RBC after 1 hr. It is filed as ADME, cell-based. Particulars: erythrocyte. Put shortly:
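Human erythrocytes are exposed to peptide, and HC10 is taken as the peptide concentration producing 10% hemolysis. If no hemolysis is detected at the top concentration tested, twice that maximum is used for the therapeutic index.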

Data set [6] deals with Staphylococcus aureus. The data set is described as follows: Antibacterial activity against methicillin-resistant Staphylococcus aureus CCARM 3095 assessed as growth inhibition after 18 to 20 hrs by broth microdilution method. It counts as functional.
In data set [7] the test system is Escherichia coli. The experiment in a line: Antibacterial activity against Escherichia coli KCTC 1682 assessed as growth inhibition at 50 ug/ml preincubated with trypsin for 1 hr followed by 18 to 20 hrs incubation in bacterial culture by broth microdilution method. It counts as functional, organism-based. Put shortly: (§2)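 Peptides are pretreated with trypsin, then residual antibacterial activity is measured by broth microdilution. Remaining intact peptide at each degradation time is followed separately by analytical RP-HPLC after trypsin treatment.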

Data set [8] relates to Staphylococcus aureus. The experiment in a line: Antibacterial activity against methicillin-resistant Staphylococcus aureus CCARM 3089 assessed as growth inhibition after 18 to 20 hrs by broth microdilution method. It is filed as functional.
For data set [9], the system named is Staphylococcus aureus. The data set is described as follows: Antibacterial activity against Staphylococcus aureus KCTC 1621 assessed as growth inhibition at 50 ug/ml preincubated with trypsin for 1 hr followed by 18 to 20 hrs incubation in bacterial culture by broth microdilution method. It is filed as functional, organism-based. In short, it runs like this:
as §2

Data set [10] deals with Staphylococcus aureus. The experiment in a line: Antibacterial activity against methicillin-resistant Staphylococcus aureus CCARM 3090 assessed as growth inhibition after 18 to 20 hrs by broth microdilution method. It counts as functional.
In data set [11] the test system is Escherichia coli. The data set is described as follows: Antibacterial activity against Escherichia coli KCTC 1682 assessed as obvious disruption of cellular structure at 10 X MIC after 1 hr by transmission electron microscopic analysis. It is filed as functional, organism-based. In short, it runs like this: (§3)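 Peptide-treated E. coli and S. aureus are negatively stained and examined by transmission electron microscopy for cell rupture and release of internal material. Comparisons are made with untreated cells, with LL-37 as a positive lysis control.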

The subject of data set [12] is Staphylococcus aureus. The experiment in a line: Antibacterial activity against Staphylococcus aureus KCTC 1621 assessed as obvious disruption of cellular structure at 10 X MIC after 1 hr by transmission electron microscopic analysis. It counts as functional, organism-based. Put shortly:
as §3

As to H-WRWRWR-NH2 [listing 1 of 2 here], the MIC (commonly the lowest concentration found to suppress growth) in data set [1] was 15.3 µM; in data set [2] it was 3.8 µM; in data set [3] it was 7.7 µM; in data set [4] it was 7.7 µM.
H-WRWRWR-NH2 [listing 2 of 2 here] gave an HC10 in data set [5] above 245.2 µM.
Turning to `N=C(N)NCCC[C@H](NC(=O)[C@@H](N)Cc1c[n+](CCCC2CCCCC2)cn1CCCC1CCCCC1)C(N)=O`, the minimum inhibitory concentration (MIC) in [6] was 14.3 µM; in data set [1] it was 57.2 µM; in data set [8], 14.3 µM; in data set [2], above 114 µM; in data set [10], 28.6 µM; in [3] it was 14.3 µM. The MIC in data set [4] is 14.3 µM. Besides, the “growth inhibition (GI)” value in data set [7] and in data set [9] was “Active” in each case. The compound also had an HC10 in [5] above 457.6 µM.
Turning to `N=C(N)NCCC[C@H](NC(=O)[C@H](Cc1cncn1CCCC1CCCCC1)NC(=O)[C@@H](N)CCCNC(=N)N)C(N)=O`, the MIC was 54.1 µM (≈ 32 µg/mL) in data set [6]; 108 µM (≈ 63.9 µg/mL) in data set [1]; 54.1 µM (≈ 32 µg/mL) in data set [8]; 108 µM (≈ 63.9 µg/mL) in data set [2]; above 54.1 µM in data set [10]; 13.5 µM (≈ 7.98 µg/mL) in data set [3]. For the same compound, the MIC in [4] amounted to 13.5 µM (≈ 7.98 µg/mL). In addition, the “growth inhibition (GI)” value in [7] and in data set [9] was “inactive” throughout. In addition, in data set [5], the HC10 is above 432.9 µM.
As to `N=C(N)NCCC[C@H](NC(=O)[C@H](Cc1c[n+](CCCC2CCCCC2)cn1CCCC1CCCCC1)NC(=O)[C@@H](N)CCCNC(=N)N)C(N)=O`, the MIC in [6] was determined as 5.2 µM; in data set [1], 11.2 µM; in data set [8], 5.2 µM; in data set [2], 5.6 µM; in data set [10], 5.2 µM; in data set [3], 5.6 µM. The MIC in data set [4] was 5.6 µM. Further, the “growth inhibition (GI)” value in data set [7] and in data set [9] was “Active” in each case. In addition, the HC10 in data set [5] is above 357.8 µM. For the same compound, the outcome in [11] and in [12] was Active.
As for `CC[C@H](C)[C@H](NC(=O)CN)C(=O)NCC(=O)N[C@@H](C)C(=O)N[C@H](C(=O)N[C@@H](CC(C)C)C(=O)N[C@@H](CCCCN)C(=O)N[C@H](C(=O)N[C@@H](CC(C)C)C(=O)N[C@H](C(=O)N[C@H](C(=O)NCC(=O)N[C@@H](CC(C)C)C(=O)N1CCC[C@H]1C(=O)N[C@@H](C)C(=O)N[C@@H](CC(C)C)C(=O)N[C@H](C(=O)N[C@@H](CO)C(=O)N[C@@H](Cc1c[nH]c2ccccc12)C(=O)N[C@H](C(=O)N[C@@H](CCCCN)C(=O)N[C@@H](CCCNC(=N)N)C(=O)N[C@@H](CCCCN)C(=O)N[C@@H](CCCNC(=N)N)C(=O)N[C@@H](CCC(N)=O)C(=O)N[C@@H](CCC(N)=O)C(N)=O)[C@@H](C)CC)[C@@H](C)CC)[C@@H](C)O)[C@@H](C)O)C(C)C)C(C)C`, the “growth inhibition (GI)” value in [7] and in data set [9] was “inactive” each time.
For the compound `NC(=O)[C@H](CCCN=C(N)N)NC(=O)[C@H](Cc1c[nH]c2ccccc12)NC(=O)[C@@H](N)CCCN=C(N)N` (H-Arg-Trp-Arg-NH2), the MIC in [1], in [2], in data set [3] and in [4] was above 124 µM throughout. The compound further came in with an HC10 in data set [5] above 495.8 µM.
As to `CC[C@H](C)[C@H](NC(=O)[C@H](CCCCN)NC(=O)[C@H](CCC(=O)O)NC(=O)[C@H](CCCCN)NC(=O)[C@H](CO)NC(=O)[C@H](CCCCN)NC(=O)[C@H](CCCNC(=N)N)NC(=O)[C@H](Cc1ccccc1)NC(=O)[C@H](Cc1ccccc1)NC(=O)[C@H](CC(=O)O)NC(=O)CNC(=O)[C@H](CC(C)C)NC(=O)[C@@H](N)CC(C)C)C(=O)NCC(=O)N[C@@H](CCCCN)C(=O)N[C@@H](CCC(=O)O)C(=O)N[C@@H](Cc1ccccc1)C(=O)N[C@@H](CCCCN)C(=O)N[C@@H](CCCNC(=N)N)C(=O)N[C@H](C(=O)N[C@H](C(=O)N[C@@H](CCC(N)=O)C(=O)N[C@@H](CCCNC(=N)N)C(=O)N[C@H](C(=O)N[C@@H](CCCCN)C(=O)N[C@@H](CC(=O)O)C(=O)N[C@@H](Cc1ccccc1)C(=O)N[C@@H](CC(C)C)C(=O)N[C@@H](CCCNC(=N)N)C(=O)N[C@@H](CC(N)=O)C(=O)N[C@@H](CC(C)C)C(=O)N[C@H](C(=O)N1CCC[C@H]1C(=O)N[C@@H](CCCNC(=N)N)C(=O)N[C@H](C(=O)N[C@@H](CCC(=O)O)C(=O)N[C@@H](CO)C(=O)O)[C@@H](C)O)C(C)C)[C@@H](C)CC)C(C)C)[C@@H](C)CC` [CATHELICIDIN], the MIC in data set [6] was above 7.1 µM; in data set [1], 7.1 µM (≈ 31.9 µg/mL); in data set [8] it was above 7.1 µM; in data set [2], 7.1 µM (≈ 31.9 µg/mL); in data set [10] it was above 7.1 µM; in [3], 14.2 µM (≈ 63.8 µg/mL). In addition, in data set [4], the minimum inhibitory concentration (MIC) stood at 3.6 µM (≈ 16.2 µg/mL). This compound gave an HC10 in data set [5] of 36.7 µM. Also, the result in data set [11] and in data set [12] was Active.
For `N=C(N)NCCC[C@H](NC(=O)[C@H](Cc1c[nH]c2ccccc12)NC(=O)[C@H](CCCNC(=N)N)NC(=O)[C@@H](N)Cc1c[nH]c2ccccc12)C(N)=O` (H-WRWR-NH2), the HC10 in [5] was above 364.5 µM.
For the compound `N=C(N)NCCC[C@H](NC(=O)[C@@H](N)CCCNC(=N)N)C(=O)N[C@@H](Cc1c[n+](CCCC2CCCCC2)cn1CCCC1CCCCC1)C(N)=O`, the minimal inhibitory concentration (MIC) came to 5.6 µM in [6]; 11.2 µM in [1]; 5.6 µM in data set [8]; 5.6 µM in [2]; 11.2 µM in [10]; 5.6 µM in data set [3]. The MIC in data set [4] stood at 5.6 µM. Further, the “growth inhibition (GI)” value in [7] and in data set [9] was “Active” in each case. In data set [5], this compound registered an HC10 above 358 µM.
Regarding `NC(=O)[C@H](CCCN=C(N)N)NC(=O)[C@H](Cc1c[nH]c2ccccc12)NC(=O)[C@H](CCCN=C(N)N)NC(=O)[C@@H](N)Cc1c[nH]c2ccccc12` (H-WRWR-NH2), the MIC in data set [1] came to 45.6 µM (≈ 32 µg/mL); in [2], 45.6 µM (≈ 32 µg/mL); in data set [3] it was 11.4 µM (≈ 8 µg/mL); in [4], 45.6 µM (≈ 32 µg/mL).
In the case of `N=C(N)NCCC[C@H](NC(=O)[C@H](CCCNC(=N)N)NC(=O)[C@@H](N)Cc1c[n+](CCCC2CCCCC2)cn1CCCC1CCCCC1)C(N)=O`, the MIC in [6] was 5.6 µM; in data set [1], 11.2 µM; in [8], 5.6 µM; in data set [2], 5.6 µM; in [10], 5.6 µM; in [3], 2.8 µM. For the same compound, the MIC in data set [4] worked out at 2.8 µM. In addition, the “growth inhibition (GI)” value in [7] and in data set [9] was “Active” each time. The HC10 in data set [5] was above 357.7 µM. For the same compound, the outcome in data set [11] and in data set [12] was Active.
